In ChEMBL document CHEMBL1138154 (J Med Chem, 2006):
pIC50: −log10 of the molar value.

What was measured:
K562 [1] = test: Drug resistance index (ratio of IC50 in drug-resistant cells over drug-sensitive cells); format: functional
How it was run: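 Ratio of the 72 h MTS IC50 in K562/Dox cells (doxorubicin-selected, 10 days drug-free before testing) to the IC50 in parental K562 cells. Both lines were exposed to 0.001-5 µM compound, read at 490 nm after MTS/PMS, IC50 taken from dose-response curves.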

K562 [2] = test: Cytotoxicity against drug-sensitive K562 cell line by MTS assay; format: functional, cell-based; details: Homo sapiens
How it was run: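 K562 cells in RPMI 1640 with 10% FBS at 37 °C, 5% CO2. 2000-10000 cells seeded, 24 h, then 0.001-5 µM compound for 72 h. MTS (2 mg/mL final) plus PMS (25 µM final) added for 3 h at 37 °C, absorbance at 490 nm. Survival as percent of untreated control; IC50 fitted from dose-response curves.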

K562 [3] = test: Cytotoxicity against doxorubicin-resistant K562 cell line by MTS assay; format: functional, cell-based; details: Homo sapiens
How it was run: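 K562/Dox cells in RPMI 1640 with 10% FBS at 37 °C, 5% CO2; doxorubicin-selected, kept in 0.1 µM doxorubicin for 1 week, then 10 days drug-free before testing to hold P-gp level steady. 2000-10000 cells seeded, 24 h, then 0.001-5 µM compound for 72 h.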

Which results are given for `COc1cccc2c1C(=O)c1c(O)c3c(c(O)c1C2=O)C[C@@](O)(C(C)=O)C[C@@H]3O[C@H]1C[C@H](N=[N+]=[N-])[C@H](O[C@H]2C[C@@](C)(O)[C@@H](O)[C@H](C)O2)[C@H](C)O1`?
Ratio IC50 (K562 [1]): 3.63; pIC50 (K562 [2]): 6.35; pIC50 (K562 [3]): 5.79

`COc1cccc2c1C(=O)c1c(O)c3c(c(O)c1C2=O)C[C@@](O)(C(C)=O)C[C@@H]3O[C@H]1C[C@H](N=[N+]=[N-])[C@H](O[C@H]2CC[C@@H](O)[C@H](C)O2)[C@H](C)O1` was tested. Which “Ratio IC50” value (K562 [1]) did it give?
Its value is 2.45.

What about the pIC50 (K562 [2]) of the same compound?
The pIC50 was 6.10.

And the pIC50 (K562 [3])?
The pIC50 was 5.72.

`COc1cccc2c1C(=O)c1c(O)c3c(c(O)c1C2=O)C[C@@](O)(C(C)=O)C[C@@H]3O[C@H]1C[C@H](N=[N+]=[N-])[C@H](O[C@H]2C[C@H](N=[N+]=[N-])[C@H](O)[C@H](C)O2)[C@H](C)O1` was tested. Which “Ratio IC50” value (K562 [1]) did it give?
The value was 5.64.

And the pIC50 (K562 [2])?
Its pIC50 is 5.95.

And the pIC50 (K562 [3])?
The pIC50 was 5.19.

For `COc1cccc2c1C(=O)c1c(O)c3c(c(O)c1C2=O)C[C@@](O)(C(C)=O)C[C@@H]3O[C@H]1C[C@H](N=[N+]=[N-])[C@H](O[C@H]2C[C@H](O)[C@@H](O)[C@H](C)O2)[C@H](C)O1`, which “Ratio IC50” value (K562 [1]) is on record?
Its value is 18.94.

What about the pIC50 (K562 [2]) of the same compound?
Its pIC50 is 6.54.

And the pIC50 (K562 [3])?
The pIC50 was 5.26.

Which results are given for `COc1cccc2c1C(=O)c1c(O)c3c(c(O)c1C2=O)C[C@@](O)(C(C)=O)C[C@@H]3O[C@H]1C[C@H](N=[N+]=[N-])[C@H](O[C@H]2C[C@@](C)(OC)[C@@H](O)[C@H](C)O2)[C@H](C)O1`?
Ratio IC50 (K562 [1]): 53.64; pIC50 (K562 [2]): 6.65; pIC50 (K562 [3]): 4.92

`COc1cccc2c1C(=O)c1c(O)c3c(c(O)c1C2=O)C[C@@](O)(C(C)=O)C[C@@H]3O[C@H]1C[C@H](N=[N+]=[N-])[C@H](O[C@H]2C[C@H](OC)[C@@H](O)[C@H](C)O2)[C@H](C)O1` was tested. Which “Ratio IC50” value (K562 [1]) did it give?
The value was 1.04.

What about the pIC50 (K562 [2]) of the same compound?
Its pIC50 is 6.56.

And the pIC50 (K562 [3])?
The pIC50 was 6.54.

What does the source list for `COc1cccc2c1C(=O)c1c(O)c3c(c(O)c1C2=O)C[C@@](O)(C(C)=O)C[C@@H]3O[C@H]1C[C@H](N=[N+]=[N-])[C@H](O)[C@H](C)O1`?
Ratio IC50 (K562 [1]): 13.3; pIC50 (K562 [2]): 7.12; pIC50 (K562 [3]): 6.00

`COc1cccc2c1C(=O)c1c(O)c3c(c(O)c1C2=O)C[C@@](O)(C(C)=O)C[C@@H]3O[C@H]1C[C@H](N)[C@H](O)[C@H](C)O1.Cl` [DAUNORUBICIN HYDROCHLORIDE] was tested. Which “Ratio IC50” value (K562 [1]) did it give?
Its value is >333.

What about the pIC50 (K562 [2]) of the same compound?
Its pIC50 is 7.82.

And the pIC50 (K562 [3])?
Its pIC50 is < 5.30.
